Screens (PubChem BioAssay)
V1R ag counter: counter-screen for oxytocin receptor agonists: human V1a receptor agonists | P37288 | CHO-V1R cells, Fluo-8 calcium fluorescence, agonist mode; 0% DMSO, 100% 3 nM vasopressin | activation, % at 3 µM | hit rate 0.25% among 320,000 | AID 2797;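 active means activation above the mean activation of all tested compounds plus 3 SD, per screening run, cut at about 20% in these data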;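 further: signal is peak over basal fluorescence ratio across a 100 second FLIPR read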
Target sequence (P37288 whole entry, looked up): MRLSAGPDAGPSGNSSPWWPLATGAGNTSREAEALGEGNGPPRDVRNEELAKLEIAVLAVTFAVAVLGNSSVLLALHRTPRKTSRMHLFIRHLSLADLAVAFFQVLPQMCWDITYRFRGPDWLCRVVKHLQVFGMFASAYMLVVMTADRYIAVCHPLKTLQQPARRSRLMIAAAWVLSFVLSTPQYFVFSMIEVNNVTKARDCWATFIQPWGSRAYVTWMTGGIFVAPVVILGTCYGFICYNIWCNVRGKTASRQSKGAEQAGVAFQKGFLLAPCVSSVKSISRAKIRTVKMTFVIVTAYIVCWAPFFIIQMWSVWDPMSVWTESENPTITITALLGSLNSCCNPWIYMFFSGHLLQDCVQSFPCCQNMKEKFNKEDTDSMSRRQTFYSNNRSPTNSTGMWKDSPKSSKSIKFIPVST
TAAR1 agonist: human TAAR1 agonism. hit rate 0.99% among 360,000. CHO RD-HGA16 TAAR1, Fluo-8 calcium fluorescence; vehicle wells 0%, saturating PEA agonist 100%. activation, % at 3 µM. AID 624467;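 active means activation above the mean activation of all test compounds in the run plus 3 SD, cut at about 38% in these data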
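System: CHO-derived RD-HGA16 cells with stable Gα16 and human TAAR1 / Times: 17-24 h plating, Fluo-8 75 min 37 °C, 30 min RT / Technique: calcium-sensitive Fluo-8 signal, excitation 470-495, emission 515-575 nm / Measure: % activation relative to PEA EC100 response / Benchmarks: DMSO and PEA EC100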
OXTR potentiate: potentiators of human oxytocin receptor. P30559. CHO-OTR cells, Fluo-8 calcium fluorescence, potentiator mode; 0% = oxytocin EC15, 100% = EC100. activation, % at 3 µM. hit rate 0.061% among 320,000. AID 2445;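 active means activation above that plate's cutoff, the mean activation of tested compounds plus 3 SD, cut at about 6.6% in these data, passing the limit was not always enough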;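 further: 100% uses oxytocin at 75 nM as the full agonist control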
Target sequence (P30559 whole entry, looked up): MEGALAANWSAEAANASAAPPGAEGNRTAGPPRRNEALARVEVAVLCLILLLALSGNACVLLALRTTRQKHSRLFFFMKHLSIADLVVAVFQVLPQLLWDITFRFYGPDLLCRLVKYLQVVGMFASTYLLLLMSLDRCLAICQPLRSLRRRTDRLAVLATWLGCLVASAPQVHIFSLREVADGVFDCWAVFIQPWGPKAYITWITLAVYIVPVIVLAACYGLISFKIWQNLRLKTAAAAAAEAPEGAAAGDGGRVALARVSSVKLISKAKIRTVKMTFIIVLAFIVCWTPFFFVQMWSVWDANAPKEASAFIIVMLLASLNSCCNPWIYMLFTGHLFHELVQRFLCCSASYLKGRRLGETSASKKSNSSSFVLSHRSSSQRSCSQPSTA
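Material: human OTR in CHO cells. Compound: 3.0 µM, one dose. Timing: compound 6 min at room temperature before oxytocin, 100 s read. Evaluation: % activation of max/min ratio relative to oxytocin controls. Replication: single well per compound, singlicate. Signal: Fluo-8 calcium dye fluorescence.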
TAAR1 antag: human TAAR1 antagonism; inhibition, % at 3 µM; CHO RD-HGA16 TAAR1, Fluo-8 calcium fluorescence, antagonist; Q96RJ0; hit rate 1.5% among 360,000;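 active means inhibition above a per-plate cutoff, the mean inhibition of test compounds on that plate plus 3 SD, cut at about 49% in these data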;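 further: 0% = DMSO plus EC80 beta-PEA response and 100% = DMSO alone without agonist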
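Assay system: RD-HGA16 CHO cells with stable hTAAR1 and Gα16 / Reagent: EC80 β-phenethylamine stimulus / Doses: 3 µM, single point / Timing: dye loading 75 min at 37 °C, then 30 min room temperature / Measured by: Fluo-8 intracellular calcium dye fluorescence, real-time kinetic reads / Controls: vehicle wells and EC80 agonist wells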
OXTR agonist: activates the human oxytocin receptor; P30559; CHO-OTR cells, Fluo-8 calcium fluorescence; normalized: DMSO 0%, oxytocin 100%; activation, % at 3 µM; hit rate 0.32% among 320,000; AID 2435;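 active means activation above the mean of all tested compounds plus 3 SD, cutoff set per screening run, cut at about 20% in these data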;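 further: peak over basal fluorescence ratio from a 100 s FLIPR kinetic read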
OXTR agonist cf: confirmation of human oxytocin receptor agonists; shares compounds with OXTR agonist; CHO-OTR cells, Fluo-8 calcium fluorescence, agonist; activation, % at 3 µM; hit rate 20% among 390; AID 434963;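 active means mean activation above about 20% derived from the earlier single-dose screen, limit read from the data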;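 further: peak over minimum fluorescence ratio per well during a 100 second FLIPR read; 0% = DMSO alone and 100% = oxytocin high control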
V1aR counter 3x: V1R agonism in triplicate, counter-screen for OXTR agonists. shares compounds with OXTR agonist. CHO-V1R cells, Fluo-8 calcium fluorescence, agonist. activation, % at 3 µM. hit rate 10% among 390;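 active means mean activation over triplicate exceeds the hit threshold set in the earlier primary screen, cut at about 20% in these data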;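 further: peak over basal fluorescence ratio within a 100 second read; 0% = DMSO alone and 100% = 3 nM vasopressin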
TAAR1 ag confirm: human TAAR1 agonism, confirmed; shares compounds with TAAR1 agonist; CHO RD-HGA16 TAAR1, Fluo-8 calcium fluorescence; scaled: DMSO 0%, maximal phenethylamine 100%; activation, % at 3 µM; hit rate 82% among 2,400; AID 651783;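 active means activation above a cutoff set at the run's mean compound activation plus 3 SD, cut at about 39% in these data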
Ga16 ag counter: counter-screen for TAAR1 agonists: nonselective agonists in parental cells; shares compounds with TAAR1 agonist; activation, % at 3 µM; hit rate 50% among 2,400; CHO-Ga16 parental, Fluo-8 calcium fluorescence; normalized to maximal ATP response, DMSO zero; AID 651787;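 active means activation above the run cutoff, the mean activation over all tested wells plus 3 SD, cut at about 12% in these data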;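 further: 0% = DMSO wells and 100% = maximal ATP response on the peak over basal ratio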
TAAR1 desens: TAAR1 response desensitization, agonist counter-screen; shares compounds with TAAR1 agonist; CHO RD-HGA16 hTAAR1, Fluo-8 calcium, beta-PEA response inhibition; inhibition, % at 3 µM; hit rate 46% among 2,400;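 active means inhibition above the run cutoff, the mean inhibition of all test compounds plus 3 SD, cut at about 49% in these data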;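 further: beta-PEA stimulus applied at its EC80; loss of beta-PEA calcium signal after compound pretreatment read as receptor desensitization; 0% = DMSO with beta-PEA at EC80 and 100% = DMSO alone without agonist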
Ga16 antag count: counter-screen for TAAR1 agonists: nonselective Ga16 antagonists; shares compounds with TAAR1 agonist; hit rate 39% among 2,400; inhibition, % at 3 µM; CHO-Ga16 ATP-induced calcium, Fluo-8 fluorescence;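 active means inhibition above the plate's mean compound inhibition plus 3 SD, computed per plate, cut at about 22% in these data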;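 further: 0% = EC80 ATP with DMSO and 100% = DMSO wells without ATP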
Numbers without * were called inactive; . = no result shown; ! = a repeat was not active. A selection: hits, their analogues and other compounds. The true share with any hit is near 2.3%.

SMILES	V1R ag counter	TAAR1 agonist	OXTR potentiate	TAAR1 antag	OXTR agonist	OXTR agonist cf	V1aR counter 3x	others
CN(c1ccc(C(=O)N2CCCCC2)cc1)S(=O)(=O)c1ccccc1	11.3	10.3	-24.6	7.5	20.9*	6.2	7.3
Cc1ccc(CN(C(=O)Cc2cccs2)C(C(=O)NC2CCCC2)c2ccncc2)cc1 (stereo not drawn)	-0.5	0.9	-1.1	6.4	-1.6	.	.
C=CCN1C(=O)C(Cc2ccccc2Cl)SC1=Nc1ccc(C(=O)O)cc1 (stereo not drawn)	9.9	12.3	-11.7	-1.7	21.5*	8.2	7.6
Cc1ccc(SCC(=O)c2cc(C)c(O)c(C)c2)cc1	-0.8	0.5	-20.6	15.6	-1.9	.	.
CCC(C)(C)NC(=O)C(Sc1ccccc1)c1ccccc1 (stereo not drawn)	-0.4	4.9	7.3	-17.4	-2.5	.	.
Cc1c(O)ccc(/C(Cc2ccc3ccccc3n2)=N\O)c1O	17.4	12.6	-23.6	19.3	22.4*	13.5	7.5
CC(C)(C)c1ccc(C(=O)CCC(=O)OCC(=O)NCCc2ccc(S(N)(=O)=O)cc2)cc1	15.5	23.6	-12.3	62.5*	19.8*	7.5	9.0
CCCCN1C(=O)C(CC(=O)NCCc2ccccn2)CC(C(=O)N(C)C)=C1C (stereo not drawn)	.	22.1	.	-14.8	.	.	.
Cc1ccc(NS(=O)(=O)c2ccc(C(=O)OCC(=O)N3CCCCC3)cc2)cc1	19.3	40.7*	-9.9	41.5	24.4*	18.6	13.5
Cc1ccc(-c2noc(CCC(=O)NCCc3ccccc3Cl)n2)cc1	5.4	.	-16.2	.	19.9*	-0.8	0.1
CC(=O)Nc1cccc(-c2cc(NC(C)=O)c3ncc(-c4ccc(F)cc4)n3c2)c1	.	7.0	.	44.4	.	.	.
Cc1ccc(N/N=C(\C#N)C(N)=S)c(C)c1	11.4	8.7	-11.5	5.3	23.9*	6.6	5.8
CC(C)(C)CC(C)(C)NCC(O)COc1c(F)cc(Br)cc1F (stereo not drawn)	13.7	46.7*	-18.6	4.5	23.2*	1.5	0.3
Cc1ccc(C)c(NC(=O)Nn2cnnc2)c1	0.2	1.1	-3.8	-9.2	0.0	.	.
CS(=O)(=O)N1CCCC(c2nc(-c3ccc(S(=O)(=O)NCc4ccccc4)cc3)no2)C1 (stereo not drawn)	13.1	.	-8.9	.	19.7*	11.8	11.1
O=C(CCNS(=O)(=O)c1ccccc1)Nc1ccccc1	1.4	0.6	-0.9	-1.1	1.1	.	.
COc1ccc(-c2csc(N(CCCN(C)C)C(=O)c3ccccc3Cl)n2)cc1	15.4	6.2	-7.3	1.9	22.8*	6.4	3.1
CC(=O)Nc1cccc(NC(=O)/C=C/c2ccc(S(=O)(=O)N3CCOCC3)cc2)c1	2.4	1.6	-1.5	2.0	0.8	.	.
CC(C)NCC(O)Cn1c2c(c3ccccc31)CCc1c-2cnn1-c1ccccc1 (stereo not drawn)	19.4	20.3	-22.5	-8.5	21.8*	11.6	6.2
CNC[C@H](Cc1ccccc1)NC[C@@H](Cc1cccc2ccccc12)NCCc1ccc(C)cc1	6.6	43.2*	-8.6	50.3*	21.2*	10.0	9.0
O=S(=O)(Nc1nc2ccccc2nc1Nc1ccc(N2CCOCC2)cc1)c1cc(Cl)ccc1Cl	1.5	3.0	-13.4	30.2	1.3	.	.
O=C(C1CC1)N1CCC(c2nc(-c3ccc(S(=O)(=O)NCC4CCCO4)cc3)no2)CC1 (stereo not drawn)	8.1	7.8	-11.2	-1.1	10.2	.	.
Cc1nn(C)cc1C(C(=O)NC1CCCCC1)N(C(=O)Cc1cccs1)c1ccc(C(C)C)cc1 (stereo not drawn)	0.9	17.8	-18.8	-5.2	21.8*	5.3	3.4
CCOC(=O)C(Cc1ccc(O)cc1)NC(=O)CCc1c[nH]c2ccccc12 (stereo not drawn)	17.3	40.3*	-21.3	14.1	23.2*	18.9	3.2
O=C(Nc1ccnc(-c2ccncc2)n1)C1CC1	-0.2	2.5	1.3	0.7	1.7	.	.
SMILES	V1R ag counter	TAAR1 agonist	OXTR potentiate	TAAR1 antag	OXTR agonist	OXTR agonist cf	V1aR counter 3x	others
CCCCOc1ccc(CSCCN)cc1Cl	12.6	76.8*	-12.6	-0.7	21.3*	7.0	1.7	TAAR1 ag confirm=64.0*;Ga16 ag counter=9.7;TAAR1 desens=30.9;Ga16 antag count=11.3
CCOc1ccc(OCC)c(NC(=O)CSc2nnnn2CC)c1	-0.5	6.6	-16.3	-0.1	22.5*	-1.2	-0.8
Clc1ccc(-c2cc(C3CCNCC3)[nH]n2)cc1	1.8	3.7	0.7	18.0	1.0	.	.
Nc1nc(Cl)cc(N2CCC(c3cc(-c4ccc(Cl)cc4)n[nH]3)CC2)n1	14.1	28.6	-13.2	45.2	22.2*	9.1	10.9
O=C(N[C@@H](Cc1ccccc1)C(=O)OCc1ccccc1)c1ccco1	-0.5	5.6	-9.3	19.1	-1.0	.	.
O=C1NC[C@@H](Cc2cccc3ccccc23)N(CC2(c3ccccc3)CC2)C1=O	1.2	10.6	-10.0	-5.6	22.5*	-0.3	-0.5
N=C(N)n1ncc2c1CCCC2=O	.	1.6	.	-19.5	.	.	.
Cc1c2ccccc2nc2c(F)c(NCCO)c(F)c(F)c12	3.1	13.4	-0.2	25.7	2.4	.	.
Cc1c2ccccc2nc2c(F)c(NC(C)C)c(F)c(F)c12	10.6	5.7	-5.6	16.7	20.4*	51.4*	66.0*
CC(C)Oc1ccc(C(CCN)C2CCCCC2)cc1 (stereo not drawn)	6.4	47.5*	-17.5	11.3	20.7*	17.0	7.6
N#CC1=C(N)Oc2cc(O)c(Cl)cc2C1c1cccnc1 (stereo not drawn)	.	9.1	.	-6.5	.	.	.
COCCn1c(SCC(=O)N2CCCCCC2)nc2c([nH]c3ccccc32)c1=O	-0.1	1.5	-1.7	14.3	-1.2	.	.
